An excerpt weighted towards active compounds, which were near 2.4% of everything screened.
NadD block – inhibitors of S. aureus NadD, primary screen, biochemical, colorimetric, uHTS; inhibition, % at 20 µM; purified NadD enzyme, colorimetric absorbance read-out; AID 602399, 2012; 360,000 tested, 0.78% active; Nicotinate-nucleotide adenylyltransferase NadD (Staphylococcus aureus N315); in the data active = inhibition above about 26%
STEP inh – STEP phosphatase inhibitors, primary screen, biochemical, fluorescence intensity, uHTS; 360,000 tested, 0.25% active; Tyrosine-protein phosphatase non-receptor type 5 (Homo sapiens), P54829; inhibition, % at 20 µM; recombinant STEP, OMFP fluorogenic substrate;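 active = inhibition at 20 µM, scaled per plate between control wells, above about 37%, limit read from the data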
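System: STEP (striatal-enriched tyrosine phosphatase) enzyme, cell-free; medium: Bis-Tris pH 6.0 buffer with DTT, detergent; dosing: 20 µM, 1% DMSO; times: reaction 20 min, ambient temperature; detection: fluorescence, 480/540 nm; read-out basis: normalized % inhibition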
LMPTP block – LMPTP phosphatase inhibitors, primary screen, biochemical, fluorescence intensity, uHTS. Low molecular weight phosphotyrosine protein phosphatase (Homo sapiens), P24666. recombinant LMPTP-A, OMFP fluorogenic substrate. inhibition, % at 20 µM. 360,000 tested, 0.22% active;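 active = compounds that cut the enzyme signal by at least half of the control window in the single-dose screen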
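Assay system: LMPTP-A, protein tyrosine phosphatase of low molecular weight / Medium: pH 6.0 Bis-Tris buffer with DTT and Triton X-100 / Schedule: 50 min enzyme reaction at room temperature, protected from light / Measured by: endpoint fluorescence intensity from OMFP dephosphorylation / Read-out basis: % inhibition relative to no-enzyme and uninhibited control wells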
Scp-1 inhibitor – Scp-1 phosphatase inhibitors, primary screen, biochemical, colorimetric, uHTS. inhibition, % at 20 µM. 340,000 tested, 0.88% active. Carboxy-terminal domain RNA polymerase II polypeptide A small phosphatase 1 (Homo …. Recombinant Scp1, phosphopeptide, malachite green phosphate absorbance. AID 493091, 2011;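 active = inhibition above about 50% at 20 µM, limit read from the data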
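Material – SCP-1 phosphatase catalytic domain, residues 76-261 · Buffer or medium – Acidic Tris acetate buffer with magnesium and detergent · Also added – Phospho 17-mer peptide substrate · Compound – single 20 µM dose, 1% DMSO · Times – 45 min room-temperature reaction, 5 min colour, 30 min stabiliser · Technique – Phosphate-binding colour reagent, absorbance read at 630 nm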
SUMO1-SIM PPI – modulators of SUMO1 protein-protein interactions, primary screen, biochemical, uHTS; inhibition, % at 20 µM; 360,000 tested, 0.33% active; Small ubiquitin-related modifier 1 (Homo sapiens), P63165; SUMO1 binding to a labelled peptide, TR-FRET, 1 h; in the data active = inhibition above about 37%
DNMT1 block – human DNMT1 methyltransferase inhibitors, primary screen, biochemical, molecular beacon, fluorescence, HinP1I cleavage, uHTS; DNA (cytosine-5)-methyltransferase 1 (Homo sapiens), P26358; inhibition (reported as % activation of signal), % at 10 µM; 360,000 tested, 0.83% active; in the data active = inhibition above about 50%
Each line names hits and unclear results; the compound was inactive in the other large screens.

O=C(CCS(=O)(=O)c1ccc(Br)cc1)Nc1ccc(Cl)cc1F	none
O=C1C(Cc2ccccc2)Nc2ncnc(N3CCCCC3)c2N1Cc1ccc(Cl)cc1 (stereo not given)	NadD block 36
CCOC(=O)Cc1csc(NC(=O)c2csc(C)c2)n1	none
CC(C)CC1NC(=O)c2cc3ccccc3cc2-n2c1nc1ccc(Cl)cc1c2=O (stereo not given)	none (no result: Scp-1 inhibitor)
N=C1S/C(=C\c2ccco2)C(=O)N1c1nccs1	none
COC(=O)C[C@@H]1C[C@H]2c3cc(NS(C)(=O)=O)ccc3O[C@H]2[C@H](CO)O1	none (no result: Scp-1 inhibitor)
Cc1cc(/C=N/NC(=O)Cn2c3ccccc3c(=O)c3ccccc32)c(C)n1-c1ccc(Cl)cc1	NadD block 49
CCCCCCCCCCCCCCCCCCNc1ccn(C2OC(COP(=O)(O)OCC3OC(n4cc(F)c(=O)[nH]c4=O)CC3O)C(O)C2O)c(=O)n1 (stereo not given)	DNMT1 block 80
O=C(NCc1ccco1)c1cc2c(s1)CSC2	Scp-1 inhibitor 99 (no result: NadD block, STEP inh, LMPTP block, SUMO1-SIM PPI, DNMT1 block)
CC1(Oc2ccc3ccccc3c2)CCN(Cc2ccc(OC(F)(F)F)cc2)C1 (stereo not given)	none (no result: Scp-1 inhibitor)
CC(=O)Nc1nc(-c2ccc([N+](=O)[O-])cc2)cs1	none
O=C(NCCc1c[nH]c2ccccc12)c1ccc2c(c1)OCO2	none
NC(=O)C1CCN(C(=S)c2ccc(-c3ccc(Br)cc3)o2)CC1	STEP inh 95
Cc1cc(C)c(Nc2cc(S(=O)(=O)O)c(N)c3c2C(=O)c2ccccc2C3=O)c(C)c1	NadD block 30, SUMO1-SIM PPI 74, DNMT1 block 80
COc1cc(-c2nnc(COC(=O)c3cc(C)no3)o2)cc(OC)c1OC	none
Cc1cc(C)cc(NC(=O)c2ccc(CNc3c(N4CCCC4)c(=O)c3=O)cc2)c1	SUMO1-SIM PPI 51
COc1cc(C(=O)NCC(=O)NC(C)c2ccc(-n3ccnc3)cc2)cc(OC)c1OC (stereo not given)	none
O=C1C(Cc2ccccc2)Nc2ncnc(N3CCc4ccccc4C3)c2N1Cc1ccccc1 (stereo not given)	NadD block 40
O=C1c2ccc(Cl)cc2S(=O)(=O)c2cccc(C(=O)N3CCN(c4ncc(Br)cn4)CC3)c21	none
CC(C)(C)OC(=O)N1CCC(c2cc(=O)n3[nH]cc(C(=O)Nc4ccc(F)c(Cl)c4)c3n2)CC1	SUMO1-SIM PPI 51
Cc1cc2nc3ccc(=[N+](C)C)cc-3sc2cc1N	SUMO1-SIM PPI 54, DNMT1 block 57
CCOC(=O)c1cnc(SSc2ncc(C(=O)OCC)c(N)n2)nc1N	LMPTP block 78
CCOc1ccc(Cl)cc1CNc1nnnn1CC	none
O=C(COc1ccc2c(-c3ccccc3)cc(=O)oc2c1)Nc1ccc(CCO)cc1	LMPTP block 66
O=C(O)c1ccc(N2C(=O)/C(=C/c3ccc(-c4ccc([N+](=O)[O-])cc4)o3)C=C2c2ccccc2)cc1	NadD block 56, STEP inh 87, LMPTP block 79, Scp-1 inhibitor 66, SUMO1-SIM PPI 103, DNMT1 block 81
COc1cc(NC(=S)N2CCN(S(C)(=O)=O)CC2)cc(OC)c1	none
CC(C)CNC(=O)c1cc(S(=O)(=O)N2CCOCC2)ccc1N1CCCC1	none
